Laboratory results published in ChEMBL document CHEMBL4616675, “Discovery of 6-Phenylhexanamide Derivatives as Potent Stereoselective Mitofusin Activators for the Treatment of Mitochondrial Diseases” (J Med Chem, 2020).
Values after ≈ are worked out from the molar mass of the structure shown.

Columns and labels:
[1] = Half life in human liver microsomes at 1 uM by LC-MS/MS analysis; type: ADME, Microsome; conditions: for t1/2: microsomes, 1 µM; for half-life at 1 µM: liver microsomes
[2] = Half life in mouse liver microsomes at 1 uM by LC-MS/MS analysis; type: ADME, Microsome; conditions: for t1/2: microsomes, 1 µM; for half-life at 1 µM: liver microsomes
[3] = Half life in CD1 mouse plasma at 10 mg/kg, iv by LC-MS/MS analysis; type: ADME, organism-based; conditions: for t1/2: mouse, in vivo; for half-life: CD1, mouse, plasma
[4] = Stability in mouse plasma at 2 uM after 120 mins by LC-MS/MS analysis relative to control; type: ADME, cell-free; conditions: read-out: Stability
Outline: (§1)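 Compounds at 2 µM in clarified freeze-thawed plasma, sampled at 0, 10, 30, 60 and 120 min. Supernatants after protein precipitation analysed by LC-MS/MS; the 120 min value is reported. Run in duplicate.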

[5] = Stability in human plasma at 2 uM after 120 mins by LC-MS/MS analysis relative to control; type: ADME, cell-free; conditions: read-out: Stability; outline: as §1
[6] = Kinetic solubility in pH 7.4 aqueous solution incubated for 24 hrs by UV spectroscopy; type: physicochemical; conditions: read-out: Kinetic_solubility
[7] = Drug level in CD1 mouse brain at 10 mg/kg, iv after 1 hr by LC-MS/MS analysis; type: ADME, organism-based; conditions: read-out: Drug uptake
Outline: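 Male CD-1 mice, 7–9 weeks old, given a single 10 mg/kg tail-vein dose. Compound formulated at 2 mg/ml in 10% DMSO/90% (30% HP-β-CD). Plasma and brain sampled at intervals after dosing and analysed in duplicate by LC-MS/MS. Parameters derived by non-compartmental analysis. Values are means of at least 3 mice per condition; 15 mice per compound.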

[8] = Volume of distribution in CD1 mouse at 10 mg/kg, iv by LC-MS/MS analysis; type: ADME, organism-based; conditions: in vivo
Outline: (§2)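 Male CD-1 mice, 7–9 weeks, 15 per compound; single tail-vein dose of 10 mg/kg from a 2 mg/ml solution in 10% DMSO/90% (30% HP-β-CD). Plasma and brain sampled at increasing times, assayed in duplicate by LC-MS/MS. Parameters from non-compartmental analysis; mean of at least 3 mice per condition.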

[9] = Half life in CD1 mouse brain at 10 mg/kg, iv by LC-MS/MS analysis; type: ADME, organism-based
[10] = AUC in CD1 mouse brain at 10 mg/kg, iv by LC-MS/MS analysis; type: ADME, organism-based; conditions: in vivo
[11] = AUC in CD1 mouse plasma at 10 mg/kg, iv by LC-MS/MS analysis; type: ADME, organism-based; conditions: in vivo
[12] = Cmax in CD1 mouse brain at 10 mg/kg, iv by LC-MS/MS analysis; type: ADME, organism-based; parameters: dose 10 mg/kg, route intravenous
[13] = Cmax in CD1 mouse plasma at 10 mg/kg, iv by LC-MS/MS analysis; type: ADME, organism-based; parameters: dose 10 mg/kg, route intravenous; conditions: in vivo
[14] = Ratio of drug level in brain to plasma in CD1 mouse at 10 mg/kg, iv by LC-MS/MS analysis; type: ADME, organism-based; outline: as §2

Q: For `O=C(COCCCc1ccccc1)N[C@H]1CC[C@H](O)CC1`, which t1/2 [1] is on record?
A: Its t1/2 is > 145 min.

Q: What about the t1/2 [2] of the same compound?
A: The t1/2 was > 145 min.

Q: Which results are given for `CC1CCCCC1NC(=O)NCCCCc1ccccc1` (configuration not stated)?
A: t1/2 [1]: 13.3 min; t1/2 [2]: 1.9 min

Q: Which results are given for `O=C(CCCCOc1ccccc1)N[C@H]1CC[C@H](O)CC1`?
A: t1/2 [1]: > 145 min; t1/2 [2]: > 145 min

Q: For `CC1CCCCC1NC(=O)NCCCc1nnc(C2CC2)n1-c1ccccc1` (configuration not stated), which t1/2 [3] is on record?
A: The t1/2 was 12.6 min.

Q: And the remaining at 2 h, 2 µM [4]?
A: The remaining at 2 h, 2 µM was 100%.

Q: What about the t1/2 [1] of the same compound?
A: The t1/2 was 6 min.

Q: What about the remaining at 2 h, 2 µM [5] of the same compound?
A: The remaining at 2 h, 2 µM was 95%.

Q: And the t1/2 [2]?
A: Its t1/2 is 2 min.

Q: And the solubility kinetic at 24 h [6]?
A: The solubility kinetic at 24 h was > 200 µM.

Q: What does the source list for `O=C(NCCCc1nnc(C2CC2)n1-c1ccc(F)cc1)NC1CCC(F)CC1` (configuration not stated)?
A: t1/2 [1]: 62 min; t1/2 [2]: 17 min

Q: For `O=C(NCCCCc1ccccc1)NC1CCC(O)CC1` (configuration not stated), which concentration at 1 h [7] is on record?
A: Its concentration at 1 h is < 120 ng/g.

Q: And the half-life [3]?
A: The half-life was 69 min.

Q: And the Vd [8]?
A: The Vd was 2 L/kg.

Q: What about the half-life [9] of the same compound?
A: Its half-life is 104 min.

Q: And the AUC [10]?
A: Its AUC is 829 ng·h/g.

Q: And the t1/2 [1]?
A: The t1/2 was > 145 min.

Q: And the AUC [11]?
A: Its AUC is 4860 ng·h/mL.

Q: What about the Cmax [12] of the same compound?
A: The Cmax was 1270 ng/g.

Q: What about the Cmax [13] of the same compound?
A: The Cmax was 6100 ng/mL.

Q: And the BPR [14]?
A: Its BPR is 0.171.

Q: What about the t1/2 [2] of the same compound?
A: Its t1/2 is > 145 min.

Q: Which t1/2 [1] does the source give for `CC1CCC(NC(=O)CCCCCc2ccccc2)CC1` (configuration not stated) here?
A: The t1/2 was 7 min.

Q: And the t1/2 [2]?
A: Its t1/2 is 1.4 min.

Q: Which remaining at 2 h, 2 µM [4] does the source give for `CC1CCCCC1NC(=O)NCCOc1nnc(C2CC2)n1-c1ccccc1` (configuration not stated) here?
A: The remaining at 2 h, 2 µM was 84%.

Q: And the half-life at 1 µM [1]?
A: Its half-life at 1 µM is 8 min.

Q: What about the remaining at 2 h, 2 µM [5] of the same compound?
A: The remaining at 2 h, 2 µM was 98%.

Q: And the half-life at 1 µM [2]?
A: Its half-life at 1 µM is 3 min.

Q: What about the solubility kinetic at 24 h [6] of the same compound?
A: Its solubility kinetic at 24 h is 24 µM (≈ 9.2 µg/mL).

Q: What does the source list for `CC1CC(O)CCC1NC(=O)NCCCCc1ccccc1` (configuration not stated)?
A: concentration at 1 h [7]: < 30 ng/g; half-life [3]: 38.4 min; Vd [8]: 2 L/kg; half-life [9]: 97.2 min; AUC [10]: 207 ng·h/g; t1/2 [1]: 40.1 min; AUC [11]: 2564 ng·h/mL; Cmax [12]: 366 ng/g; Cmax [13]: 3647 ng/mL; BPR [14]: 0.081; t1/2 [2]: 24.2 min

Q: With `O=C(CCOCCc1ccccc1)N[C@H]1CC[C@H](O)CC1` as the compound, how does the t1/2 [1] read?
A: The t1/2 was > 145 min.

Q: And the t1/2 [2]?
A: The t1/2 was > 145 min.

Q: Which t1/2 [1] does the source give for `O=C(CCCOCc1ccccc1)N[C@H]1CC[C@H](O)CC1` here?
A: The t1/2 was > 145 min.

Q: And the t1/2 [2]?
A: The t1/2 was > 145 min.

Q: With `O=C(CCCCCc1ccccc1)NC1CCOCC1` as the compound, how does the t1/2 [1] read?
A: The t1/2 was 53.6 min.

Q: What about the t1/2 [2] of the same compound?
A: Its t1/2 is 9.9 min.

Q: Which t1/2 [1] does the source give for `O=C(CCCCCc1cccnc1)NC1CCC(O)CC1` (configuration not stated) here?
A: The t1/2 was > 145 min.

Q: And the t1/2 [2]?
A: The t1/2 was 125.3 min.

Q: Which t1/2 [1] does the source give for `O=C(NCCCCc1ccccc1)NC1CCNCC1` here?
A: Its t1/2 is > 145 min.

Q: And the t1/2 [2]?
A: Its t1/2 is 137.5 min.

Q: With `O=C(NCCCc1nnc(C2CC2)n1-c1ccccc1)NC1CCOCC1` as the compound, how does the t1/2 [3] read?
A: The t1/2 was 11.4 min.

Q: What about the t1/2 [1] of the same compound?
A: Its t1/2 is > 145 min.

Q: What about the t1/2 [2] of the same compound?
A: Its t1/2 is 91 min.

Q: With `CCn1c(CCCNC(=O)NC2CCOCC2)nnc1C1CC1` as the compound, how does the t1/2 [3] read?
A: The t1/2 was 22.8 min.

Q: What about the t1/2 [1] of the same compound?
A: Its t1/2 is > 145 min.

Q: And the t1/2 [2]?
A: Its t1/2 is > 145 min.

Q: Which results are given for `O=C(CCCCCc1ccncc1)NC1CCC(O)CC1` (configuration not stated)?
A: t1/2 [1]: > 145 min; t1/2 [2]: > 145 min

Q: With `O=C(CCCCCc1ccncn1)NC1CCC(O)CC1` (configuration not stated) as the compound, how does the t1/2 [1] read?
A: Its t1/2 is > 145 min.

Q: What about the t1/2 [2] of the same compound?
A: Its t1/2 is > 145 min.

Q: For `CC1CCCCC1NC(=O)NCCSc1nnc(C2CC2)n1-c1ccccc1` (configuration not stated), which remaining at 2 h, 2 µM [4] is on record?
A: The remaining at 2 h, 2 µM was 94%.

Q: And the t1/2 [1]?
A: The t1/2 was 3 min.

Q: What about the remaining at 2 h, 2 µM [5] of the same compound?
A: The remaining at 2 h, 2 µM was 95%.

Q: What about the t1/2 [2] of the same compound?
A: The t1/2 was 1 min.

Q: And the solubility kinetic at 24 h [6]?
A: The solubility kinetic at 24 h was 67 µM (≈ 26.8 µg/mL).

Q: What does the source list for `CC1CCCCC1NC(=O)NCCc1nnc(-c2ccccc2)n1C` (configuration not stated)?
A: t1/2 [1]: 8 min; t1/2 [2]: 28 min

Q: For `NC1CCC(NC(=O)CCCCCc2ccccc2)CC1` (configuration not stated), which t1/2 [1] is on record?
A: Its t1/2 is 23.7 min.

Q: And the t1/2 [2]?
A: The t1/2 was 111.9 min.

Q: What does the source list for `CC1CCCCC1NC(=O)NCCCc1nnc(-c2ccccc2)n1C` (configuration not stated)?
A: t1/2 [1]: 43 min; t1/2 [2]: 6 min

Q: With `O=C(N[C@H]1CC[C@H](O)CC1)OCCCCc1ccccc1` as the compound, how does the t1/2 [1] read?
A: Its t1/2 is 131.3 min.

Q: And the t1/2 [2]?
A: The t1/2 was 48.9 min.

Q: What does the source list for `O=C(CCCCCc1ccccn1)NC1CCC(O)CC1` (configuration not stated)?
A: t1/2 [1]: > 145 min; t1/2 [2]: > 145 min

Q: For `CC1CCCCC1NC(=O)NCCCc1nnc(C2CC2)n1-c1ccc(F)cc1` (configuration not stated), which t1/2 [1] is on record?
A: Its t1/2 is 5 min.

Q: What about the t1/2 [2] of the same compound?
A: The t1/2 was 1 min.

Q: With `O=C(CCCCCc1ccccc1)NC1CCC(F)(F)CC1` as the compound, how does the half-life at 1 µM [1] read?
A: Its half-life at 1 µM is 10.2 min.

Q: What about the half-life at 1 µM [2] of the same compound?
A: Its half-life at 1 µM is 2.8 min.
